Measurements gathered from unrelated publications.
Lines come from different studies, so protocols differ.
MME: Neprilysin (MME, Homo sapiens, UniProt P08473)

Structure (SMILES) | target | observed | action | method | concentration | endpoint | value
COc1cc(Nc2ncc(F)c(Nc3ccc4c(n3)NC(=O)C(C)(C)O4)n2)cc(OC)c1OC | Dual specificity mitogen-activated protein kinase kinase 4 (MAP2K4, Homo sapiens, UniProt P45985) | binding | – | competition with immobilised ligand | 10 µM | inhibition | 85%
COc1ncccc1-c1cnn2ccc(N3CCN(C(=O)OC(C)C)CC3)nc12 | Phosphatidylinositol 5-phosphate 4-kinase type-2 gamma (PIP4K2C, Homo sapiens, UniProt Q8TBX8) | binding | – | competition with immobilised ligand | 1 µM | remaining binding | 9.5%
Cc1sc2c(c1C)C(c1ccc(Cl)cc1)=N[C@@H](CC(=O)OC(C)(C)C)c1nnc(C)n1-2 | Stimulator of interferon genes protein (STING1, Homo sapiens, UniProt Q86WV6, H232R) | thermal stability | – | DSF | 100 µM | ΔTm | -0.92 °C
c1ccc(C(NCCNC(c2ccccc2)c2ccccc2)c2ccccc2)cc1 | MME | enzyme activity | inhibitor | – | 10 µM | inhibition | 8%
O=C(Nc1cccnn1)N1CCN([C@@H]2CCOc3cc(C(F)(F)F)ccc32)CC1 | MME | enzyme activity | inhibitor | – | 20 µM | inhibition | 3%
C#Cc1n[nH]c2c(-c3cn([C@@H](C)c4ccccc4)c(=O)[nH]c3=O)cc(F)cc12 | Tyrosine-protein kinase JAK2 (JAK2, Homo sapiens, UniProt O60674) | enzyme activity | inhibitor | – | 0.1 µM | inhibition | -3%
Cc1ncc(C)n2nc(/C=C/c3nc(N4CCCC4)cc(N4CCOCC4)n3)nc12 | MME | enzyme activity | inhibitor | – | 10 µM | inhibition | -13%
C[C@H](C(=O)N[C@H]1COc2ccccc2[C@@H]1S(C)(=O)=O)c1ccc(F)cc1 | MME | enzyme activity | inhibitor | – | 10 µM | inhibition | -1%
Nc1ncc(-c2nc(N3CCOCC3)nc(N3CCOCC3)n2)c(C(F)F)n1 | Serine/threonine-protein kinase 38 (STK38, Homo sapiens, UniProt Q15208) | binding | – | competition with immobilised ligand | 10 µM | remaining binding | 66%
Cc1nn(C)cc1-c1nc2c(N3CCN(Cc4ccc(Cl)cc4)CC3)c(Cl)cnc2[nH]1 | Serine/threonine-protein kinase LATS2 (LATS2, Homo sapiens, UniProt Q9NRM7) | binding | – | competition with immobilised ligand | 1 µM | remaining binding | 77%
C#Cc1n[nH]c2c(-c3cn([C@@H](C)c4ccccn4)c(=O)[nH]c3=O)cc(F)cc12 | Proto-oncogene tyrosine-protein kinase receptor Ret (RET, Homo sapiens, UniProt P07949, V804L) | enzyme activity | inhibitor | – | 0.1 µM | inhibition | 4.5%
CCN(CC)CCCC[C@H](NC(=O)[C@H](CC(C)C)NC(=O)[C@H](C)NC(=O)[C@H](Cc1ccccc1)NC(=O)c1ccc(C(C)(C)C)cc1)C(=O)N[C@@H](CO)C(=O)OC | Histone-lysine N-methyltransferase ASH1L (ASH1L, Homo sapiens, UniProt Q9NR48) | thermal stability | – | DSF | 25 µM | ΔTm | -0.39 °C
